# According to ChEMBL document CHEMBL1141037, “Synthesis and in vitro pharmacological studies of C(4) modified salvinorin A analogues” (Bioorg Med Chem Lett, 2005):
# Key:
# [1] = target: T1, Kappa-type opioid receptor (Homo sapiens, UniProt P41145); experiment: Binding affinity for […] [3H]diprenorphine against human Opioid receptor kappa expressed in chinese hamster ovary cells (CHO cells); format: cell-based
# Method in brief: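 Competitive displacement of [3H]diprenorphine binding to membranes from CHO cells stably transfected with human KOR; compounds were first screened at a single concentration.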
# [2] = target: T1, Kappa-type opioid receptor; experiment: Percent maximal response in enhanced [35S]GTP-gamma-S, binding to human Opioid receptor kappa expressed in CHO cells relative to U50,488H; format: functional, cell-based
# Method in brief: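 Agonist stimulation of [35S]GTPγS binding to membranes of CHO-hKOR cells; efficacy is maximal response expressed as % of that of U50,488H; means of at least three independent experiments run in duplicate.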
# [3] = target: T1, Kappa-type opioid receptor; experiment: Concentration required to enhance [35S]GTP-gamma-S, binding to human Opioid receptor kappa expressed in CHO cells; format: functional, cell-based
# Method in brief: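 [35S]GTPγS binding to membranes of CHO cells stably expressing human KOR; EC50 for agonist-stimulated enhancement of binding; means of at least three independent experiments run in duplicate.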
# T1 sequence (P41145 whole entry): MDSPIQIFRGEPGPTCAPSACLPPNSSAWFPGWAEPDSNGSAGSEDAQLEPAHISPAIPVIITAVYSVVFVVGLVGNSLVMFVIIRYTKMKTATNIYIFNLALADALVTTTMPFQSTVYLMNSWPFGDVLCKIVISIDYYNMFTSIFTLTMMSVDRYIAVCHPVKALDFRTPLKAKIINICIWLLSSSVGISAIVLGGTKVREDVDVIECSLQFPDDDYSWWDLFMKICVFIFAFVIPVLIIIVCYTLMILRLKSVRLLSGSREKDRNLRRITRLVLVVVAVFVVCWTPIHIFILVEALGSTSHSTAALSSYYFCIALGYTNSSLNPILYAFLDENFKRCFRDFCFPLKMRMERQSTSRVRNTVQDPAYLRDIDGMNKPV
Compound,Ki [1],Efficacy [2],EC50 [3]
CC(=O)O[C@H]1C[C@@H](C(=O)OCc2ccccc2)[C@]2(C)CC[C@H]3C(=O)O[C@H](c4ccoc4)C[C@]3(C)[C@H]2C1=O,> 1000 nM,–,–
CC(=O)O[C@H]1C[C@@H](C(=O)NC2CC2)[C@]2(C)CC[C@H]3C(=O)O[C@H](c4ccoc4)C[C@]3(C)[C@H]2C1=O,> 1000 nM,–,–
CC(=O)O[C@H]1C[C@@H](C(=O)NC(C)C(=O)OCc2ccccc2)[C@]2(C)CC[C@H]3C(=O)O[C@H](c4ccoc4)C[C@]3(C)[C@H]2C1=O (some centres undefined),26.9 nM,95%,46.7 nM
CCOC(=O)[C@@H]1C[C@H](OC(C)=O)C(=O)[C@H]2[C@@]1(C)CC[C@H]1C(=O)O[C@H](c3ccoc3)C[C@]21C,28.5 nM,110%,94.4 nM
CC(=O)O[C@H]1C[C@@H](C(=O)O)[C@]2(C)CC[C@H]3C(=O)O[C@H](c4ccoc4)C[C@]3(C)[C@H]2C1=O,> 1000 nM,–,–
CC(=O)O[C@H]1C[C@@H](C(=O)N2CCCC2C(=O)OCc2ccccc2)[C@]2(C)CC[C@H]3C(=O)O[C@H](c4ccoc4)C[C@]3(C)[C@H]2C1=O (some centres undefined),210 nM,100%,348 nM
COCOC(=O)[C@@H]1C[C@H](OC(C)=O)C(=O)[C@@H]2[C@@]3(C)C[C@@H](c4ccoc4)OC(=O)[C@H]3CC[C@]21C,110 nM,102%,191 nM
CCCCOC(=O)[C@@H]1C[C@H](OC(C)=O)C(=O)[C@H]2[C@@]1(C)CC[C@H]1C(=O)O[C@H](c3ccoc3)C[C@]21C,> 1000 nM,–,–
CC(=O)O[C@H]1C[C@@H](C(=O)NCC(=O)OCc2ccccc2)[C@]2(C)CC[C@H]3C(=O)O[C@H](c4ccoc4)C[C@]3(C)[C@H]2C1=O,470 nM,105%,227 nM
CCCCCCCCOC(=O)[C@@H]1C[C@H](OC(C)=O)C(=O)[C@H]2[C@@]1(C)CC[C@H]1C(=O)O[C@H](c3ccoc3)C[C@]21C,> 1000 nM,–,–
C#CCCOC(=O)[C@@H]1C[C@H](OC(C)=O)C(=O)[C@H]2[C@@]1(C)CC[C@H]1C(=O)O[C@H](c3ccoc3)C[C@]21C,> 1000 nM,–,–
CC(=O)O[C@H]1C[C@@H](C(=O)NCC(=O)OCc2ccccc2)[C@]2(C)CC[C@@H]3C(=O)O[C@H](c4ccoc4)C[C@]3(C)[C@H]2C1=O,> 1000 nM,–,–
CC(=O)O[C@H]1C[C@@H](C(=O)NC(CO)C(=O)OCc2ccccc2)[C@]2(C)CC[C@H]3C(=O)O[C@H](c4ccoc4)C[C@]3(C)[C@H]2C1=O (some centres undefined),> 1000 nM,–,–
CC(=O)O[C@H]1C[C@@H](C(=O)NN2CCC(C)CC2)[C@]2(C)CC[C@H]3C(=O)O[C@H](c4ccoc4)C[C@]3(C)[C@H]2C1=O,> 1000 nM,–,–
CC(=O)O[C@H]1C[C@@H](C(=O)NCCO)[C@]2(C)CC[C@H]3C(=O)O[C@H](c4ccoc4)C[C@]3(C)[C@H]2C1=O,> 1000 nM,–,–
CC(=O)O[C@H]1C[C@@H](C(=O)NCc2ccccc2)[C@]2(C)CC[C@H]3C(=O)O[C@H](c4ccoc4)C[C@]3(C)[C@H]2C1=O,> 1000 nM,–,–

Compound,Ki [1],Efficacy [2],EC50 [3]
CC(=O)O[C@H]1C[C@@H](C(=O)O)[C@]2(C)CC[C@@H]3C(=O)O[C@H](c4ccoc4)C[C@]3(C)[C@H]2C1=O,48.6 nM,94%,74.1 nM
CC(=O)O[C@H]1C[C@@H](C(=O)NN2CCOCC2)[C@]2(C)CC[C@H]3C(=O)O[C@H](c4ccoc4)C[C@]3(C)[C@H]2C1=O,> 1000 nM,–,–
CC(=O)O[C@H]1C[C@@H](C(=O)NC(C)C(=O)OCc2ccccc2)[C@]2(C)CC[C@@H]3C(=O)O[C@H](c4ccoc4)C[C@]3(C)[C@H]2C1=O (some centres undefined),> 1000 nM,–,–
CC(=O)O[C@H]1C[C@@H](C(=O)NC(Cc2c[nH]cn2)C(=O)OCc2ccccc2)[C@]2(C)CC[C@H]3C(=O)O[C@H](c4ccoc4)C[C@]3(C)[C@H]2C1=O (some centres undefined),> 1000 nM,–,–
CCCCCOC(=O)[C@@H]1C[C@H](OC(C)=O)C(=O)[C@H]2[C@@]1(C)CC[C@H]1C(=O)O[C@H](c3ccoc3)C[C@]21C,> 1000 nM,–,–
C=CCOC(=O)[C@@H]1C[C@H](OC(C)=O)C(=O)[C@H]2[C@@]1(C)CC[C@H]1C(=O)O[C@H](c3ccoc3)C[C@]21C,> 1000 nM,–,–
CC(=O)O[C@H]1C[C@@H](C(=O)NCCC#N)[C@]2(C)CC[C@H]3C(=O)O[C@H](c4ccoc4)C[C@]3(C)[C@H]2C1=O,> 1000 nM,–,–
CC(=O)O[C@H]1C[C@@H](C(=O)NC2CC2)[C@]2(C)CC[C@@H]3C(=O)O[C@H](c4ccoc4)C[C@]3(C)[C@H]2C1=O,475 nM,95%,840 nM
CC(=O)O[C@H]1C[C@@H](C(=O)N2CCCC2C(=O)OCc2ccccc2)[C@]2(C)CC[C@@H]3C(=O)O[C@H](c4ccoc4)C[C@]3(C)[C@H]2C1=O (some centres undefined),> 1000 nM,–,–
CCOC(=O)[C@@H]1C[C@H](OC(C)=O)C(=O)[C@@H]2[C@@]3(C)C[C@@H](c4ccoc4)OC(=O)[C@H]3CC[C@]21C,> 1000 nM,–,–
CCCOC(=O)[C@@H]1C[C@H](OC(C)=O)C(=O)[C@H]2[C@@]1(C)CC[C@H]1C(=O)O[C@H](c3ccoc3)C[C@]21C,> 1000 nM,–,–
C#CCCCOC(=O)[C@@H]1C[C@H](OC(C)=O)C(=O)[C@H]2[C@@]1(C)CC[C@H]1C(=O)O[C@H](c3ccoc3)C[C@]21C,201 nM,104%,224 nM
COCOC(=O)[C@@H]1C[C@H](OC(C)=O)C(=O)[C@H]2[C@@]1(C)CC[C@H]1C(=O)O[C@H](c3ccoc3)C[C@]21C,99.6 nM,105%,58.2 nM
CC(=O)O[C@H]1C[C@@H](C(=O)NCCc2ccccc2)[C@]2(C)CC[C@H]3C(=O)O[C@H](c4ccoc4)C[C@]3(C)[C@H]2C1=O,> 1000 nM,–,–
C#CCCCOC(=O)[C@@H]1C[C@H](OC(C)=O)C(=O)[C@@H]2[C@@]3(C)C[C@@H](c4ccoc4)OC(=O)[C@H]3CC[C@]21C,> 1000 nM,–,–
